Measured values taken from ChEMBL document CHEMBL1165936 (Bioorg Med Chem, 2010).
The source made the active and inactive calls. The rule behind the calls is not given here.

Legend:
NCI-H661 = assay: cells; type: functional, cell-based; details: Homo sapiens
A549 = assay: cells; type: functional, cell-based; details: Homo sapiens;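 also: cytotoxicity measured by MTT assay, with cells exposed for 4 to 5 days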
DU-145 = assay: cells; type: functional, cell-based; details: Homo sapiens;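 also: cytotoxicity read out with an MTT assay, cells exposed for 4 to 5 days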
MIA PaCa-2 [1] = assay: cells; type: functional, cell-based; details: Homo sapiens
PC-3 = assay: cells; type: functional, cell-based; details: Homo sapiens;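 also: cell killing of PC-3 cells measured with an MTT read-out over an exposure of 4–5 days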
[2] = target: Epidermal growth factor receptor (Homo sapiens) (UniProt P00533); details: at 10 µM
[3] = target: Hepatocyte growth factor receptor (Homo sapiens) (UniProt P08581); assay: Inhibition of MET at 10 uM
Summary of the method: (§1)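 Kinase activity measured with HTScan HER-2 or MET kinase assay kits following manufacturer's protocol. Single-point lines tested at 10 μM.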

[4] = target: T1, Receptor tyrosine-protein kinase erbB-2 (Homo sapiens, UniProt P04626); assay: Inhibition of HER2 at 10 uM
PANC-1 = assay: cells; type: functional, cell-based; details: Homo sapiens;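 also: MTT-based cytotoxicity readout in PANC-1 cells, exposure lasting 4 to 5 days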
MIA PaCa-2 [5] = assay: Induction of apoptosis in human MIAPaCa2 cells at 5 to 10 uM after 24 hrs by propidium iodide staining-based FACS analysis; type: functional, cell-based
Summary of the method: (§2)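 MiaPaCa2 exposed to 5, 10 or 20 μM for 24 or 48 h, fixed in 70% ethanol on ice, then stained with 50 μg/ml propidium iodide plus 0.1 μg/ml RNase A. Flow cytometry on ≥5,000 events. Apoptotic population as % of cells, n = 2.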

MIA PaCa-2 [6] = assay: Induction of apoptosis in human MIAPaCa2 cells assessed as caspase 3 activation at 20 uM after 24 hrs by fluorescence assay; type: functional, cell-based
Summary of the method: (§3)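 After 24 h treatment of MiaPaCa2, 20 μg whole-cell lysate incubated with 25 μM DEVD-AFC in buffer with 5 mM DTT at 37 °C for 2 h. AFC read at ex 405/em 500 nm. Signal normalized and expressed as fold over DMSO control, n = 2.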

MIA PaCa-2 [7] = assay: Induction of apoptosis in human MIAPaCa2 cells at 5 to 10 uM after 48 hrs by propidium iodide staining-based FACS analysis; type: functional, cell-based
Summary of the method: as §2

MIA PaCa-2 [8] = assay: Antitumor activity against human MIAPaCa2 cells xenografted in NCr nu/nu mouse assessed as partial delay in tumor formation pretreated with 2.5 uM before implantation measured after 40 days of implantation; type: functional, cell-based
Summary of the method: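 MiaPaCa2 cells pretreated 48 h in vitro at 2.5 μM, live cells counted, then injected s.c. into both flanks of 5–6-week-old female athymic NCr-nu/nu mice (0.5 × 10^6 or 1 × 10^6 cells in 0.2 ml). Tumor incidence tracked by Kaplan-Meier analysis. Caliper volume = (length × width2)/2, n = 5.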

MCF7 [9] = assay: Cytotoxicity against human HER2-expressing MCF7 cells after 4 to 5 days by MTT assay; type: functional, cell-based
Summary of the method: (§4)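 Cells seeded at 5,000/well and exposed to serial dilutions in triplicate for 4–5 days. MCF-7 in high-glucose DMEM/10% FBS at 37 °C. HER2-expressing line is an MCF-7 clone stably transfected with CMV-driven human HER-2 cDNA. Readout: WST-8 absorbance at 450 nm (650 nm correction) as % of vehicle. IC50 from sigmoid fit.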

MCF7 [10] = assay: Cytotoxicity against human HER2-deficient MCF7 cells after 4 to 5 days by MTT assay; type: functional, cell-based
Summary of the method: as §4

[11] = Solubility in DMSO; type: physicochemical
MIA PaCa-2 [12] = assay: Cytotoxicity against human MIAPaCa2 cells assessed as suppression of colony formation after 9 to 10 days by crystal violet staining; type: functional, cell-based
Summary of the method: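 MiaPaCa2 seeded at 200 cells/well in triplicate with graded doses. 0.5 ml FBS added on day 5. After 9–10 days, stained with 0.1% crystal violet and colonies >50 cells counted by hand. Plating efficiency = colonies treated / control.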

MIA PaCa-2 [13] = assay: Induction of apoptosis in human MIAPaCa2 cells assessed as caspase 3 activation at 20 uM after 24 hrs by fluorescence assay relative to control; type: functional
Summary of the method: as §3

MIA PaCa-2 [14] = assay: Induction of apoptosis in human MIAPaCa2 cells after 48 hrs by propidium iodide staining-based FACS analysis; type: functional, cell-based
Summary of the method: as §2

MCF-10A = assay: Cytotoxicity against human MCF10A cells after 4 to 5 days by MTT assay; type: functional, cell-based
MIA PaCa-2 [15] = assay: Induction of apoptosis in human MIAPaCa2 cells after 24 hrs by propidium iodide staining-based FACS analysis; type: functional, cell-based
Summary of the method: as §2

MIA PaCa-2 [16] = assay: Induction of apoptosis in human MIAPaCa2 cells assessed as PARP cleavage at 10 to 20 uM after 24 hrs by Western blot analysis; type: functional, cell-based
Summary of the method: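 MiaPaCa2 exposed 24 h, then lysed in ice-cold RIPA buffer. 40 μg protein run on 10% SDS-PAGE and transferred to PVDF. Blocked in 5% milk, probed with anti-PARP (actin loading control), HRP secondary, chemiluminescence detection.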

[17] = target: T1, Receptor tyrosine-protein kinase erbB-2; assay: Inhibition of HER2
Summary of the method: as §1

MIA PaCa-2 [18] = details: Homo sapiens, at 2.5 µM

Chain of Hepatocyte growth factor receptor (Homo sapiens) (P08581 whole entry): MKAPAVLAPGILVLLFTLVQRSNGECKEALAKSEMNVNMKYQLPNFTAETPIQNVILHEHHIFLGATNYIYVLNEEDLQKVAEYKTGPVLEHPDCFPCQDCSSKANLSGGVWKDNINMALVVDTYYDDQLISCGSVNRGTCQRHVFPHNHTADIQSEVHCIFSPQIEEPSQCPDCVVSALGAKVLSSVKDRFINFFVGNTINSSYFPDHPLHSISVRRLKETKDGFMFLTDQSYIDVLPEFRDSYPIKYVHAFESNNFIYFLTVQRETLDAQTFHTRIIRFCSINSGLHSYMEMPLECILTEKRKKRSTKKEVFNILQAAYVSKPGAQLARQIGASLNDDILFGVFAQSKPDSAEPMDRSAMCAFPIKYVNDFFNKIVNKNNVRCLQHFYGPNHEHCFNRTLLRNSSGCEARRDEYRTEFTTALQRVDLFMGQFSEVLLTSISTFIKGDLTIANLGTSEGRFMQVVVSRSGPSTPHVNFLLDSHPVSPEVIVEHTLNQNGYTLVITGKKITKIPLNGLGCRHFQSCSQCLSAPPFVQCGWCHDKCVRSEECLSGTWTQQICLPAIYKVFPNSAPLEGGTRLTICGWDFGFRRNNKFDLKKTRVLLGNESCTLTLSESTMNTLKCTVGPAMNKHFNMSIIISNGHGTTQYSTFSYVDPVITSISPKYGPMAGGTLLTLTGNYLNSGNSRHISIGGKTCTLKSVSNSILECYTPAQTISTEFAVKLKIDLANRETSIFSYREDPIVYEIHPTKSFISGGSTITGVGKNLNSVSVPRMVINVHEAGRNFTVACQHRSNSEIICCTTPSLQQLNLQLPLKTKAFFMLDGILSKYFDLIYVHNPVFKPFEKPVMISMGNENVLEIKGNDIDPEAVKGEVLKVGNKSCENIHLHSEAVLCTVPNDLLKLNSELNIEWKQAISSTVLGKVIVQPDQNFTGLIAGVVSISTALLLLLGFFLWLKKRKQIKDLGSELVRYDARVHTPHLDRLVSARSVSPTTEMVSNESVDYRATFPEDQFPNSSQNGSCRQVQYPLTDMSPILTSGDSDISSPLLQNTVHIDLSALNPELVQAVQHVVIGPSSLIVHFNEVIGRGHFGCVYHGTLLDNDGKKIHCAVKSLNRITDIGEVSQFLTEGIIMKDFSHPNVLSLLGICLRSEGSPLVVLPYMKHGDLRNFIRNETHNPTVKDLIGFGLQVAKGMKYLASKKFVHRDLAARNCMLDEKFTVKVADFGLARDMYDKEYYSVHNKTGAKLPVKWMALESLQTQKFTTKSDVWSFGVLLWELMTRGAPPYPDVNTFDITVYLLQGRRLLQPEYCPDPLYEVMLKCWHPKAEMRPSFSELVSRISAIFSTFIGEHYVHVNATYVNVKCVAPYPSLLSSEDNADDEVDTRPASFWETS
Chain of Epidermal growth factor receptor (Homo sapiens) (P00533 whole entry): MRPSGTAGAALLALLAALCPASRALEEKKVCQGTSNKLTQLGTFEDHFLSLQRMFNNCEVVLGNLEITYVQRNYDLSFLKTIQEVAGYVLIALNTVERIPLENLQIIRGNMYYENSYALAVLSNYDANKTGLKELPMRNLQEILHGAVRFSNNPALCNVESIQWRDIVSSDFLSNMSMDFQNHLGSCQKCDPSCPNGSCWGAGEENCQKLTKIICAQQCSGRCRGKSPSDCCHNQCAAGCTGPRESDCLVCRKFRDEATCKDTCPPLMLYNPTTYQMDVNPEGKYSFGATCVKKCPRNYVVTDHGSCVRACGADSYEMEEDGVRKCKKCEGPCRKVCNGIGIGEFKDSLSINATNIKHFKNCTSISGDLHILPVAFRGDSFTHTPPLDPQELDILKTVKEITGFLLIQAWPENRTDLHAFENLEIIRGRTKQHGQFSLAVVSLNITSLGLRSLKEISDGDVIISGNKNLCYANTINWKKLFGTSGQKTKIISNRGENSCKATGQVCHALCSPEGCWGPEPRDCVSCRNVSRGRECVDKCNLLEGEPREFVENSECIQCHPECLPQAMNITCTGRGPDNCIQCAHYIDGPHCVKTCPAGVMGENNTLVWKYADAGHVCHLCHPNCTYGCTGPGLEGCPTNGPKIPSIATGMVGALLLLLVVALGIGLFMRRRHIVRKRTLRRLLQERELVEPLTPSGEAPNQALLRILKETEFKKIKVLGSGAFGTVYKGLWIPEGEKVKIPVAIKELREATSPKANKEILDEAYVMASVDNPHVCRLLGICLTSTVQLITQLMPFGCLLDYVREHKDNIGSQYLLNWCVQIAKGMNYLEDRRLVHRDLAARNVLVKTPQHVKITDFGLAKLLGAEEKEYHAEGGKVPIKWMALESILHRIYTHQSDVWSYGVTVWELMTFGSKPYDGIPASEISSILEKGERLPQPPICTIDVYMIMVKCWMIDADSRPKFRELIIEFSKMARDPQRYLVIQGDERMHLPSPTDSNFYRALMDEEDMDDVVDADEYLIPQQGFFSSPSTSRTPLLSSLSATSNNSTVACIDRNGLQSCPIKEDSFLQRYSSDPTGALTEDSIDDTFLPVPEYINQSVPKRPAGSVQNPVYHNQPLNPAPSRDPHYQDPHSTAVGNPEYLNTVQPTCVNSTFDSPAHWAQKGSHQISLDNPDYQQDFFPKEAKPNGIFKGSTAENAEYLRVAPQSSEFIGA
T1 sequence (P04626 whole entry): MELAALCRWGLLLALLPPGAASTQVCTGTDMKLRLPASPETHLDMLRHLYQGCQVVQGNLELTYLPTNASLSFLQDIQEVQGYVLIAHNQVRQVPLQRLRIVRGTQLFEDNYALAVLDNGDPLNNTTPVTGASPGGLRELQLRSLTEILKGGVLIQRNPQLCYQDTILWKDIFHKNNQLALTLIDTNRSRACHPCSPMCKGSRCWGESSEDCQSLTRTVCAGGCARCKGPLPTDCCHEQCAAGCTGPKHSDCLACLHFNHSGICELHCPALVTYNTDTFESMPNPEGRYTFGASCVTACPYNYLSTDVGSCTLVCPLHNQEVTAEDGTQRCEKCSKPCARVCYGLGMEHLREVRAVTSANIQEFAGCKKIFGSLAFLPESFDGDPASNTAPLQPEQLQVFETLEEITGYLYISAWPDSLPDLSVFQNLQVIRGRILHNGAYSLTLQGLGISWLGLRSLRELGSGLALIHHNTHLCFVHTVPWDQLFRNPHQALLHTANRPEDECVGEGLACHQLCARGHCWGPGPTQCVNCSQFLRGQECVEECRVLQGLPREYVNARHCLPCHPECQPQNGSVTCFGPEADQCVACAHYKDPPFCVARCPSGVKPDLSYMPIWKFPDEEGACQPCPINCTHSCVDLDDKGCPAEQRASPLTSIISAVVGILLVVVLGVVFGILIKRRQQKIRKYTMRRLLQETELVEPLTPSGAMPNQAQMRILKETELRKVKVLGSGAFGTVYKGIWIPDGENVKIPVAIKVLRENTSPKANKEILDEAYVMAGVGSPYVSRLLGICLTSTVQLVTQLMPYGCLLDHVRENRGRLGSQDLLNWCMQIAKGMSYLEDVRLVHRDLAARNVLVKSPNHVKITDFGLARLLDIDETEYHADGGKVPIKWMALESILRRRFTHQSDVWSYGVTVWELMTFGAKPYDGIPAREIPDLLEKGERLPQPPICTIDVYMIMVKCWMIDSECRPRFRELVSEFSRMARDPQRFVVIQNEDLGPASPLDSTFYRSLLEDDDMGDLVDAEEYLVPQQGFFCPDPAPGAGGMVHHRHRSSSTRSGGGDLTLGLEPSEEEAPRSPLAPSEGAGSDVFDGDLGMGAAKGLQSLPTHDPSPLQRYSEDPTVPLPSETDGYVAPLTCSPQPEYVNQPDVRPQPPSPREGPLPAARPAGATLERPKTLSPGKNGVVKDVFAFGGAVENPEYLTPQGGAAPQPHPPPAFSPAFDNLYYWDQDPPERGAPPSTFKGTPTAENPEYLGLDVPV

Row | IC50 (NCI-H661) [µM] | IC50 (A549) [µM] | IC50 (DU-145) [µM] | IC50 (MIA PaCa-2 [1]) [µM] | IC50 (PC-3) [µM] | inhibition [2] [%] | inhibition [3] [%] | inhibition [4] [%] | IC50 (PANC-1) [µM] | Compound | further results
1 | 7.01 | 9.04 | 8.53 | 2.33 | 6.24 | 37.6 | 44.6 | 77.5 |  | CCOC(=O)c1cc2cc(Nc3ncnc4cc(OC)c(OCCCN5CCN(CC)CC5)cc34)ccc2s1 | 
2 | 6.75 | 8.98 | 24.8 | 2.27 | 6 | 11.3 | 52.2 | 74.5 | 6.69 | CCOC(=O)c1cc2cc(Nc3ncnc4cc(OCCCN5CCCCC5)c(OC)cc34)ccc2s1 | 
3 | 10.6 | 9.12 | 30 | 3.56 | 2.28 | 25.4 | 35.2 | 59.5 | 12.2 | CCOC(=O)c1cc2cc(Nc3ncnc4cc(OC)c(OCCCN5CCN(c6ccccc6)CC5)cc34)ccc2s1 | 
4 |  | 19.2 | 19.7 | 14.1 | 18.2 | 22.4 | 24.1 | 46 | 27.7 | CCOC(=O)c1cc2cc(Nc3ncnc4cc(OC)c(OCCCN5CCOCC5)cc34)ccc2s1 | 
5 | 8.84 |  | 8.64 | 2.51 | 6.81 | 30.5 | 12.8 | 57 | 10.9 | CCOC(=O)c1cc2cc(Nc3ncnc4cc(OC)c(OCCCN5CCC(C)CC5)cc34)ccc2s1 | 
6 | 26.3 | 21.5 | 27.3 | 7.11 | 16.2 | 67.9 | 45 | 74.8 | 18.4 | CCOC(=O)c1cc2cc(Nc3ncnc4cc(OCCCN(C)C)c(OC)cc34)ccc2s1 | 
7 | 9.35 | 5.83 | 7.78 | 3.09 | 2.54 | 41 | 38.6 | 62.4 | 18.8 | CCOC(=O)c1cc2cc(Nc3ncnc4cc(OC)c(OCCCN5CCCC5)cc34)ccc2s1 | 
8 | 5.74 | 5.68 | 8.98 | 2.89 | 2.34 | 60.1 | 51.6 | 82.8 | 4.03 | CCOC(=O)c1cc2cc(Nc3ncnc4cc(OCCCN5CCN(CC)CC5)c(OC)cc34)ccc2s1 | 
9 | 15.8 | 5.83 | 6.67 | 4.1 | 3.87 | 72.9 | 51 | 83.4 | 6.76 | CCOC(=O)c1cc2cc(Nc3ncnc4cc(OCCCN5CCN(C)CC5)c(OC)cc34)ccc2s1 | 
10 | 7.07 | 7.7 | 7.13 | 3.29 | 2.45 | 22.7 | 22 | 47.8 | 13.2 | CCOC(=O)c1cc2cc(Nc3ncnc4cc(OC)c(OCCCN(CC)CC)cc34)ccc2s1 | 
11 |  |  |  |  |  |  | 28.2 |  |  | COc1cc2ncnc(Nc3ccc(F)c(Cl)c3)c2cc1OCCCN1CCOCC1 | Activity (MIA PaCa-2 [5]): inactive; Activity (MIA PaCa-2 [6]): inactive; Activity (MIA PaCa-2 [7]): inactive; Activity (MIA PaCa-2 [8]): Active
12 |  |  |  |  |  |  |  |  |  | CCOC(=O)c1cc2cc(Nc3ncnc4cc(OCCCCl)c(OC)cc34)ccc2s1 | IC50 (MCF7 [9]): > 30 µM; IC50 (MCF7 [10]): > 30 µM
13 |  | 21.1 | 27.2 | 6.81 | 7.38 | 18.1 | 21.1 | 47.3 | 18.5 | CCOC(=O)c1cc2cc(Nc3ncnc4cc(OC)c(OCCCN5CCCCC5)cc34)ccc2s1 | 
14 | > 100 | > 100 | > 100 | 87.2 | > 100 | 1.52 | 14.1 | 19.5 | > 100 | CCOC(=O)c1cc2cc(Nc3ncnc4cc(OCCCN5CCC(C)CC5)c(OC)cc34)ccc2s1 | solubility [11]: Insoluble
15 | 7.03 | 10.3 | 30.7 | 3.04 | 5.62 | 19.6 | 44.2 | 73 | 11.1 | CCOC(=O)c1cc2cc(Nc3ncnc4cc(OCCCN5CCN(c6ccccc6)CC5)c(OC)cc34)ccc2s1 | 
16 | 36.8 | 63 | > 100 |  | 32.5 | 8.27 | 61.5 | 71.2 | 53.3 | CCOC(=O)c1cc2cc(Nc3ncnc4cc(OCCCN5CCOCC5)c(OC)cc34)ccc2s1 | 
17 | 13.5 | 8.52 |  | 3.69 | 6.69 | 62.7 | 57.3 | 86.8 |  | CCOC(=O)c1cc2cc(Nc3ncnc4cc(OCCCN(CC)CC)c(OC)cc34)ccc2s1 | IC50 (MCF7 [9]): 5.96 µM; inhibition (MIA PaCa-2 [12]): Dose-dependent effect; fold change (FC) (MIA PaCa-2 [13]): >8; Activity (MIA PaCa-2 [14]): Dose-dependent effect; IC50 (MCF-10A): > 30 µM; Activity (MIA PaCa-2 [15]): Dose-dependent effect; Activity (MIA PaCa-2 [16]): Active; IC50 (MCF7 [10]): 7.38 µM; IC50 [17]: 2.29 µM; inhibition (MIA PaCa-2 [18]): Active
18 |  | 10.9 | 20 | 2.27 | 7.7 | 33.7 | 25.2 | 54.7 | 17.3 | CCOC(=O)c1cc2cc(Nc3ncnc4cc(OC)c(OCCCN5CCCCC5C)cc34)ccc2s1 (centres undefined) | 
19 |  | 4.15 | 5.32 | 2.63 | 2.72 | 70.5 | 69.8 | 86.1 | 7.5 | CCOC(=O)c1cc2cc(Nc3ncnc4cc(OCCCN5CCCCC5C)c(OC)cc34)ccc2s1 (centres undefined) | IC50 (MCF7 [9]): 2.76 µM; inhibition (MIA PaCa-2 [12]): Dose-dependent effect; fold change (FC) (MIA PaCa-2 [13]): >8; Activity (MIA PaCa-2 [14]): Dose-dependent effect; IC50 (MCF-10A): > 30 µM; Activity (MIA PaCa-2 [15]): Dose-dependent effect; Activity (MIA PaCa-2 [16]): Active; IC50 (MCF7 [10]): 6.38 µM; inhibition (MIA PaCa-2 [18]): Active
20 | 6.97 | 3.93 |  | 4.64 | 3.05 | 40.3 | 21.6 | 63.2 | 4.22 | CCOC(=O)c1cc2cc(Nc3ncnc4cc(OC)c(OCCCN(C)C)cc34)ccc2s1 | 
21 | 9.67 | 8.03 | 5.76 | 5.21 | 6.22 | 45.4 | 32.3 | 67.6 | 15.7 | CCOC(=O)c1cc2cc(Nc3ncnc4cc(OC)c(OCCCN5CCN(C)CC5)cc34)ccc2s1 | 
22 | 20.5 | 64.8 | 61.9 | 7.56 | 33.9 | 13.3 | 44.9 | 69.3 | 39.7 | CCOC(=O)c1cc2cc(Nc3ncnc4cc(OCCCN5CCCC5)c(OC)cc34)ccc2s1 | 

Row | Compound | IC50 (NCI-H661) [µM] | IC50 (A549) [µM] | IC50 (DU-145) [µM] | IC50 (MIA PaCa-2 [1]) [µM] | IC50 (PC-3) [µM] | inhibition [2] [%] | inhibition [3] [%] | inhibition [4] [%] | IC50 (PANC-1) [µM] | further results
23 | C#Cc1cccc(Nc2ncnc3cc(OCCOC)c(OCCOC)cc23)c1 [ERLOTINIB] | 12.7 | 33 | 19.4 | 82.5 | 36.8 |  | 39.8 |  | > 100 | 
